According to ChEMBL document CHEMBL1126263, “Development of high-affinity 5-HT3 receptor antagonists. 2. Two novel tricyclic benzamides” (J Med Chem, 1992):

Legend:
Type in all cases: functional
Mustela putorius furo [1] = experiment: Antiemetic potency was tested against cisplatin-induced emetic latency period in ferret after oral administration
Summary of the method: (§1)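 Ferret cisplatin-emesis model, iv or po pretreatment 30 or 60 min before cisplatin. Emetic latency read-out given as ED100, the dose raising emetic latency 100% over the control period. Based on 3–10 animals per dose, at least three per compound.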

Mustela putorius furo [2] = experiment: Antiemetic potency was tested against cisplatin-induced emetic episodes in ferret after oral administration
Summary of the method: (§2)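 Ferret cisplatin-emesis model. Drug given iv or po, 30 or 60 min before cisplatin. Emetic episodes counted and ED50 derived from 3–10 animals per dose, at least three per compound. Control emetic episode means were reported.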

Mustela putorius furo [3] = experiment: The compound was evaluated for the percentage increase in the emetic latency period to first emetic episode against cisplatin induced emesis in ferret (intravenous administration)
Summary of the method: (§3)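 Ferrets receive the test agent iv as a pretreatment before the cisplatin challenge; the table footnotes give 30 min and 60 min pretreatment times. Each dose uses 3–10 animals, with at least three doses per agent.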

Mustela putorius furo [4] = experiment: Ratio of number of animals protected to the number of tested against cisplatin-induced emesis in ferret upon intravenous administration; 0/3; summary of the method: as §3
Mustela putorius furo [5] = experiment: The compound was evaluated for the percentage reduction in the emetic episodes against cisplatin induced emesis in ferret (intravenous administration); summary of the method: as §3
Mustela putorius furo [6] = experiment: The compound was evaluated for the percentage reduction in the emetic episodes against cisplatin-induced emesis in ferret (intravenous administration); summary of the method: as §3
Mustela putorius furo [7] = experiment: Ratio of number of animals protected to the number of tested against cisplatin-induced emesis in ferret upon intravenous administration; 0/5; summary of the method: as §3
Mustela putorius furo [8] = experiment: The compound was evaluated for the percentage increase in the emetic latency period against cisplatin-induced emesis in ferret (oral administration)
Summary of the method: (§4)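 Ferrets dosed orally in 0.5% methylcellulose vehicle 60 min before cisplatin and observed for 240 min. Scored for complete protection (protected/tested), mean % reduction in emetic episodes and mean % increase in emetic latency. Non-vomiting animals were assigned 240 min latency. Significance versus vehicle group at p<0.05 or p<0.01.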

Mustela putorius furo [9] = experiment: Antiemetic potency against cisplatin-induced emetic episodes in ferret after intravenous administration; summary of the method: as §2
Mustela putorius furo [10] = experiment: Antiemetic potency against cisplatin-induced emetic latency period in ferret after intravenous administration; summary of the method: as §1
Mustela putorius furo [11] = experiment: Ratio of number of animals protected to the number of tested against cisplatin-induced emesis in ferret upon intravenous administration; 0/4; summary of the method: as §3
Mustela putorius furo [12] = experiment: Ratio of number of animals protected to the number of tested against cisplatin-induced emesis in ferret upon intravenous administration; 2/4; summary of the method: as §3
Mustela putorius furo [13] = experiment: Ratio of no. of protected and no. of tested evaluated by giving RG 12915 (0.003 mg/kg) 60 min prior to cisplatin (orally) in ferret; 1/4; summary of the method: as §4
Mustela putorius furo [14] = experiment: Ratio of no. of protected and no. of tested evaluated by giving 0.5% methylcellulose 60 min prior to cisplatin (orally) in ferret; 0/22; summary of the method: as §4
Mustela putorius furo [15] = experiment: Mean percent reduction in emetic episode evaluated by giving RG 12915 (0.010 mg/kg) 60 min prior to cisplatin (orally) in ferret; summary of the method: as §4
Mustela putorius furo [16] = experiment: Mean percent increase in emetic episode evaluated by giving RG 12915 (0.003 mg/kg) 60 min prior to cisplatin (orally) in ferret; summary of the method: as §4
Mustela putorius furo [17] = experiment: Mean percent increase in emetic episode evaluated by giving RG 12915 (0.03 mg/kg) 60 min prior to cisplatin (orally) in ferret; summary of the method: as §4
Mustela putorius furo [18] = experiment: Mean percent reduction in emetic episode evaluated by giving RG 12915 (1.0 mg/kg) 60 min prior to cisplatin (orally) in ferret; summary of the method: as §4
Mustela putorius furo [19] = experiment: Compound was evaluated for Percent protected by giving RG 12915 (1.0 mg/kg) 60 min prior to cisplatin (orally) in ferret; summary of the method: as §4
Mustela putorius furo [20] = experiment: Compound was evaluated for Percent protected by giving 0.5% methylcellulose 60 min prior to cisplatin (orally) in ferret; summary of the method: as §4
Mustela putorius furo [21] = experiment: Mean percent reduction in emetic episode evaluated by giving RG 12915 (0.03 mg/kg) 60 min prior to cisplatin (orally) in ferret; summary of the method: as §4
Mustela putorius furo [22] = experiment: Ratio of no. of protected and no. of tested evaluated by giving RG 12915 (0.010 mg/kg) 60 min prior to cisplatin (orally) in ferret; 5/12; summary of the method: as §4
Mustela putorius furo [23] = experiment: Mean percent increase in emetic episode evaluated by giving RG 12915 (1.0 mg/kg) 60 min prior to cisplatin (orally) in ferret; summary of the method: as §4
Mustela putorius furo [24] = experiment: Ratio of no. of protected and no. of tested evaluated by giving RG 12915 (1.0 mg/kg) 60 min prior to cisplatin (orally) in ferret; 7/10; summary of the method: as §4
Mustela putorius furo [25] = experiment: Mean percent reduction in emetic episode evaluated by giving RG 12915 (0.1 mg/kg) 60 min prior to cisplatin (orally) in ferret; summary of the method: as §4
Mustela putorius furo [26] = experiment: Mean percent increase in emetic episode evaluated by giving RG 12915 (0.1 mg/kg) 60 min prior to cisplatin (orally) in ferret; summary of the method: as §4
Mustela putorius furo [27] = experiment: Compound was evaluated for Percent protected by giving RG 12915 (0.03 mg/kg) 60 min prior to cisplatin (orally) in ferret; summary of the method: as §4
Mustela putorius furo [28] = experiment: Compound was evaluated for Percent protected by giving RG 12915 (0.1 mg/kg) 60 min prior to cisplatin (orally) in ferret; summary of the method: as §4
Mustela putorius furo [29] = experiment: Ratio of no. of protected and no. of tested evaluated by giving RG 12915 (0.03 mg/kg) 60 min prior to cisplatin (orally) in ferret; 4/4; summary of the method: as §4
Mustela putorius furo [30] = experiment: Compound was evaluated for Percent protected by giving RG 12915 (0.003 mg/kg) 60 min prior to cisplatin (orally) in ferret; summary of the method: as §4
Mustela putorius furo [31] = experiment: Compound was evaluated for Percent protected by giving RG 12915 (0.010 mg/kg) 60 min prior to cisplatin (orally) in ferret; summary of the method: as §4
Mustela putorius furo [32] = experiment: Ratio of no. of protected and no. of tested evaluated by giving RG 12915 (0.1 mg/kg) 60 min prior to cisplatin (orally) in ferret; 6/6; summary of the method: as §4
Mustela putorius furo [33] = experiment: Mean percent increase in emetic episode evaluated by giving RG 12915 (0.010 mg/kg) 60 min prior to cisplatin (orally) in ferret; summary of the method: as §4
Mustela putorius furo [34] = experiment: Mean percent reduction in emetic episode evaluated by giving RG 12915 (0.003 mg/kg) 60 min prior to cisplatin (orally) in ferret; summary of the method: as §4
Mustela putorius furo [35] = experiment: The compound was evaluated for the percentage increase in the emetic latency period to first emetic episode against cisplatin-induced emesis in ferret (intravenous administration); summary of the method: as §3

O=C(N[C@H]1CN2CCC1CC2)c1cc(Cl)cc2c1O[C@H]1CCC[C@H]2C1
ED100 (Mustela putorius furo [1]): >1 mg/kg
ED50 (Mustela putorius furo [2]): > 1 mg/kg

CN1CCCC1CCNC(=O)c1cc(Cl)cc2c1OC1CCCCC21 (stereo not drawn)
Increase (Mustela putorius furo [3]): -0.9%
Ratio (Mustela putorius furo [4]): 0
Reduction (Mustela putorius furo [5]): -38.1%

CCN(CC)CCNC(=O)c1cc(Cl)cc2c1OC1CCCCC21 (stereo not drawn)
Increase (Mustela putorius furo [3]): 6.5%
Reduction (Mustela putorius furo [6]): 2.2%
Ratio (Mustela putorius furo [7]): 0

O=C(N[C@H]1CN2CCC1CC2)c1cc(Cl)cc2c1O[C@H]1CCC[C@@H]2C1
ED100 (Mustela putorius furo [1]): 0.408 mg/kg
ED50 (Mustela putorius furo [2]): 0.085 mg/kg

O=C(NC1CN2CCC1CC2)c1cc(Cl)cc2c1OC1CCCCC21 (stereo not drawn)
ED100 (Mustela putorius furo [8]): 0.011 mg/kg
ED50 (Mustela putorius furo [2]): 0.005 mg/kg
ED50 (Mustela putorius furo [9]): 0.006 mg/kg
ED100 (Mustela putorius furo [10]): 0.011 mg/kg

O=C(NC1CN2CCC1CC2)c1cc(Cl)cc2c1OC1CCCC2C1 (stereo not drawn)
ED100 (Mustela putorius furo [1]): 0.022 mg/kg
ED50 (Mustela putorius furo [2]): 0.079 mg/kg

O=C(NCCc1c[nH]cn1)c1cc(Cl)cc2c1OC1CCCCC21 (stereo not drawn)
Increase (Mustela putorius furo [3]): 27.6%
Reduction (Mustela putorius furo [5]): 44.4%
Ratio (Mustela putorius furo [11]): 0

O=C(NCCN1CCOCC1)c1cc(Cl)cc2c1OC1CCCCC21 (stereo not drawn)
Increase (Mustela putorius furo [3]): 110.9%
Ratio (Mustela putorius furo [12]): 2
Reduction (Mustela putorius furo [5]): 48.9%

O=C(N[C@@H]1CN2CCC1CC2)c1cc(Cl)cc2c1O[C@@H]1CCCC[C@H]21
ED100 (Mustela putorius furo [1]): 0.258 mg/kg
ED50 (Mustela putorius furo [2]): 0.041 mg/kg

O=C(N[C@@H]1CN2CCC1CC2)c1cc(Cl)cc2c1O[C@H]1CCC[C@@H]2C1
ED100 (Mustela putorius furo [1]): 0.01 mg/kg
ED50 (Mustela putorius furo [2]): 0.007 mg/kg
ED50 (Mustela putorius furo [9]): 0.009 mg/kg
ED100 (Mustela putorius furo [10]): 0.006 mg/kg

O=C(N[C@@H]1CN2CCC1CC2)c1cc(Cl)cc2c1O[C@@H]1CCC[C@H]2C1
ED100 (Mustela putorius furo [1]): 0.29 mg/kg
ED50 (Mustela putorius furo [2]): 0.061 mg/kg

O=C(NC1CN2CCC1CC2)c1cc(Cl)cc2c3c(oc12)CCCC3 (stereo not drawn)
ED100 (Mustela putorius furo [1]): 0.272 mg/kg
ED50 (Mustela putorius furo [2]): 0.033 mg/kg

O=C(N[C@H]1CN2CCC1CC2)c1cc(Cl)cc2c1O[C@@H]1CCCC[C@H]21
ED100 (Mustela putorius furo [1]): >3 mg/kg
ED50 (Mustela putorius furo [2]): 0.084 mg/kg

O=C(N[C@H]1CN2CCC1CC2)c1cc(Cl)cc2c1O[C@H]1CCCC[C@@H]21
ED100 (Mustela putorius furo [1]): 0.107 mg/kg
ED50 (Mustela putorius furo [2]): 0.056 mg/kg

O=C(N[C@@H]1CN2CCC1CC2)c1cc(Cl)cc2c1O[C@H]1CCCC[C@@H]21
Ratio (Mustela putorius furo [13]): 1
Ratio (Mustela putorius furo [14]): 0
Reduction (Mustela putorius furo [15]): 57%
Increase (Mustela putorius furo [16]): 53%
Increase (Mustela putorius furo [17]): 195%
Reduction (Mustela putorius furo [18]): 90%
ED100 (Mustela putorius furo [8]): 0.005 mg/kg
Protected (Mustela putorius furo [19]): 70%
Protected (Mustela putorius furo [20]): 0%
Reduction (Mustela putorius furo [21]): 100%
Ratio (Mustela putorius furo [22]): 5
ED50 (Mustela putorius furo [2]): 0.004 mg/kg
Increase (Mustela putorius furo [23]): 171%
Ratio (Mustela putorius furo [24]): 7
Reduction (Mustela putorius furo [25]): 100%
Increase (Mustela putorius furo [26]): 195%
Protected (Mustela putorius furo [27]): 100%
Protected (Mustela putorius furo [28]): 100%
Ratio (Mustela putorius furo [29]): 4
Protected (Mustela putorius furo [30]): 25%
Protected (Mustela putorius furo [31]): 42%
Ratio (Mustela putorius furo [32]): 6
ED50 (Mustela putorius furo [9]): 0.004 mg/kg
Increase (Mustela putorius furo [33]): 105%
Reduction (Mustela putorius furo [34]): 24%
ED100 (Mustela putorius furo [10]): 0.007 mg/kg

Cn1cccc1CCNC(=O)c1cc(Cl)cc2c1OC1CCCCC21 (stereo not drawn)
Increase (Mustela putorius furo [35]): 1%
Reduction (Mustela putorius furo [5]): 51.7%
Ratio (Mustela putorius furo [11]): 0

CN1C2CCCC1CC(NC(=O)c1nn(C)c3ccccc13)C2 (stereo not drawn) [GRANISETRON]
ED100 (Mustela putorius furo [1]): 0.117 mg/kg
ED100 (Mustela putorius furo [10]): 0.082 mg/kg

CCN(CC)CCNC(=O)c1cc(Cl)c(N)cc1OC [METOCLOPRAMIDE]
ED100 (Mustela putorius furo [1]): >5 mg/kg
ED100 (Mustela putorius furo [10]): 2.1 mg/kg

Cc1nccn1CC1CCc2c(c3ccccc3n2C)C1=O (stereo not drawn) [ONDANSETRON]
ED100 (Mustela putorius furo [1]): 0.031 mg/kg
ED50 (Mustela putorius furo [2]): 0.28 mg/kg
ED50 (Mustela putorius furo [9]): 0.008 mg/kg
ED100 (Mustela putorius furo [10]): 0.015 mg/kg
